RGS4 pot – RGS4 potentiation or activation | AID 463111 | 310,000 compounds, 0.92% hits | HEK293 M3R/inducible RGS4, carbachol calcium flux Fluo4; stronger effect = lower value | B-score at 10 µM;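 active = B-score of the integrated calcium signal more than 4 SD below the library mean, with starting fluorescence not abnormally high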;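 also: negative B-score means reduced calcium response which marks RGS4 activation or potentiation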
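Test system: HEK293 cells with stable M3R and inducible RGS4; also added: carbachol at ECmax as muscarinic agonist stimulus; schedule: dye loading 30 min 37 °C, buffer rest 30 min RT; technique: kinetic calcium fluorescence imaging with Fluo4-AM dye, 2 µM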
MrgX1 agonist – human MrgX1 receptor agonism, primary screen | Q96LB2 | B-score at 10 µM | MrgX1-HEK293 cells, Fluo-4 calcium fluorescence, agonist mode; stronger effect = higher value | 310,000 compounds, 0.44% hits;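 active = calcium response B-score plate-corrected fluorescence ratio at least 3 library SD, with starting fluorescence B-score inside 5 SD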
Target sequence (Q96LB2 whole entry, looked up): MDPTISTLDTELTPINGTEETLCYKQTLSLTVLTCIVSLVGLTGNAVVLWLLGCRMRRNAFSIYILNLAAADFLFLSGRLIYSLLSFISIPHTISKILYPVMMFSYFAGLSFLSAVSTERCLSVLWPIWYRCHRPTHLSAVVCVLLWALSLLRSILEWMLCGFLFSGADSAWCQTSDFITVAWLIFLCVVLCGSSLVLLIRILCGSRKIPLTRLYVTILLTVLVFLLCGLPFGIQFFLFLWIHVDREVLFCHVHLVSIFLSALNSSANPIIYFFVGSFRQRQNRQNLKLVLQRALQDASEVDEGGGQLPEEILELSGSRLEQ
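System: HEK293 cells stably expressing human MrgX1 receptor; Dosing: test compound in the initial addition of three; Schedule: overnight plating, then 30 min 37 °C plus 30 min room-temperature dye loading; Detection: kinetic calcium dye fluorescence, Fluo-4 NW; Controls: per-plate positive and negative controls for Z′ factor.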
MrgX1 PAM – human MrgX1 positive allosteric modulation, primary screen; MrgX1-HEK293, Fluo-4 calcium flux, FDSS; stronger effect = higher value; B-score at 10 µM; 310,000 compounds, 0.63% hits; AID 588675;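 active = plate-corrected calcium response at least 3 library SD above typical, normal starting fluorescence, not activating the receptor alone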;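 also: compound read alongside a low EC10 to EC30 dose of BAM8-22 agonist; peak minus trough fluorescence over baseline measured at the second addition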
RGS4 inh – human RGS4 inhibition | P49798 | HEK293 M3R/RGS4 inducible, Fluo-4 calcium flux; stronger effect = higher value; triggered by carbachol at its EC20 | B-score at 10 µM | 310,000 compounds, 0.45% hits;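 active = B-score, a plate-corrected calcium signal, over three deviations above library mean, with baseline fluorescence within five deviations of library mean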;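 also: RGS4 expression induced by doxycycline in cells with stable M3 receptor; B-score is computed from the integrated fluorescence ratio over baseline after carbachol; higher B-score means a larger calcium signal and so more RGS4 inhibition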
Target sequence (P49798 whole entry, looked up): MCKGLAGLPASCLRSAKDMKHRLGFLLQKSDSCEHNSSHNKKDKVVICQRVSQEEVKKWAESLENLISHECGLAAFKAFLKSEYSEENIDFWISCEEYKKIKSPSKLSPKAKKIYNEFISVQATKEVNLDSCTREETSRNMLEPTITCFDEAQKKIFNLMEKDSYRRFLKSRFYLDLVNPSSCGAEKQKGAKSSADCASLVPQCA
MrgX1 antagonist – human MrgX1 receptor antagonism, primary screen. MRGX1-HEK293 calcium flux, Fluo-4, BAM8-22 antagonism; stronger effect = lower value. AID 588676. 310,000 compounds, 1.3% hits. Q96LB2. B-score at 10 µM;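 active = calcium-response B-score plate-corrected more than 3 library SD below zero, starting fluorescence within 5 deviations, no agonist response on first addition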;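 also: peak minus trough fluorescence over baseline after final BAM8-22 challenge near maximal dose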
An asterisk follows results filed as active; i = inactive; . = no result shown. Sampled rows, rich in hits. Any-hit rate of the full collection: about 3.5%.

SMILES	RGS4 pot	MrgX1 agonist	MrgX1 PAM	RGS4 inh	MrgX1 antagonist
CCC(C)c1ccc(C(C)NC(=S)NC2CCCCC2)cc1 (centres undefined)	-8.4*	i	i	i	i
Nc1nc(Cl)cc(Nc2ccccc2Cl)n1	i	i	i	i	i
Cc1cccc(C)c1OCc1cc(C(=O)N2CCC(C3CCCCC3)C2)no1 (centres undefined)	-7.6*	i	i	i	i
Cn1cnc([N+](=O)[O-])c1Sc1ncccc1N	i	i	i	i	-7.2*
NC(=O)c1nsc(C(=O)N(c2cccc(F)c2)C(C(=O)NC2CCCC2)c2ccc(O)cc2)c1N (centres undefined)	i	i	i	i	i
CNC(=O)c1[nH]cnc1C(=O)N[C@@H](C)C(=O)OC(C)(C)C	i	i	i	i	i
CC[C@@]1(c2ccccc2)C(=O)N(C(=O)OC)N1C(=O)OC	i	i	i	i	-8.6*
Cc1ccc(C)c(NC(=O)Cc2nc(CCl)cs2)c1	i	i	i	i	i
CN(CCOc1ccccc1)CC(=O)Nc1ccc(Cl)cc1[N+](=O)[O-]	i	i	13*	i	i
COc1ccc(C)cc1NC(=O)CCNS(=O)(=O)c1ccc2c(c1)CCC(=O)N2	i	i	i	i	i
OC(c1ccccc1)(C1CCCCC1)C(CN1CCOCC1)c1ccccc1 (centres undefined)	i	i	i	i	-8.2*
CCCN(CCC)S(=O)(=O)c1ccc(C(=O)NCc2n[nH]c(=S)n2-c2ccc(Cl)c(Cl)c2)cc1	i	i	i	i	i
C/C=C(\C)CN1CCCC(CO)(Cc2ccccc2)C1 (centres undefined)	i	i	i	i	i
CCOC(=O)c1ccc(N2Cc3ccccc3C2=N)cc1	-7.3*	i	i	i	i
CCn1ccnc1CNC(=O)CC1C(=O)NCCN1CC(c1ccccc1)c1ccccc1 (centres undefined)	i	i	i	i	i
CC1(C#CC[N+]2(C)CCCCC2)CCC2C(O1)c1ccccc1OC2(C)C (centres undefined)	-7*	i	i	i	i
CCOc1ccc(S(=O)(=O)N2CCCCC2)cc1NC(=O)Cc1cccs1	i	i	i	i	i
CCCCNC(=S)N(CCCO)Cc1cc2cc3c(cc2[nH]c1=O)OCCO3	i	i	i	i	i
CC1(C)CC2CC(C)(CN2S(=O)(=O)c2ccc(C(=O)Nc3cc(S(=O)(=O)N4CCOCC4)ccc3Cl)cc2)C1 (centres undefined)	-7.2*	i	i	i	i
O=C(O)c1ccccc1N/N=C\c1ccnc2ccccc12	i	41*	i	i	i
COc1ccc(N2CCN(c3ncnc4scc(-c5ccc(F)cc5)c34)CC2)cc1	i	i	i	i	i
COc1cc(OC)c(OC)cc1/C=C/C(=O)c1ccc(NS(=O)(=O)c2ccc(C)cc2)cc1	i	i	i	i	-4.8*
Nn1c(SCc2ccccc2)nnc1-c1ccco1	i	i	i	i	-5.7*
CC(C)NC(=O)c1cnc(Sc2ncc(C(F)(F)F)cc2Cl)n1C	-7.6*	i	i	i	i
COCCn1c(SCC(=O)NCc2ccc3c(c2)OCO3)nc2ccccc2c1=O	i	i	i	i	i
SMILES	RGS4 pot	MrgX1 agonist	MrgX1 PAM	RGS4 inh	MrgX1 antagonist
O=C(CCCN1C(=O)/C(=C\c2cccs2)SC1=S)Nc1cccnc1	i	i	i	i	i
O=C(O)c1cccc(-c2ccc(/C=c3/sc4nc5ccccc5n4c3=O)o2)c1	i	i	i	i	-12*
O=C(NCc1ccc2c(c1)OCO2)NC12CC3CC(CC(C3)C1)C2	i	i	i	i	i
Cc1nnnn1/C(=C\c1ccccc1)C(=O)OCC(=O)NC(C)(C)C	i	i	i	i	i
COc1ccc(C(=O)Nc2cc(C(C)=O)c(/C=C/N(C)C)oc2=O)cc1	i	i	i	i	-5.3*
COc1ccc(C2SCCN2C(=S)Nc2cccc(C(F)(F)F)c2)cc1 (centres undefined)	i	i	i	i	-5.3*
COc1ccc(-c2oc3ccccc3c2C(=O)OCc2ccc(O)cc2)cc1	i	i	i	i	i
O=C(Cc1cccs1)NNC(=S)NCc1ccco1	-8.2*	i	i	i	i
Cc1cc(C)c(C(N)=O)c(Nc2cccc(Cl)c2)n1	i	i	i	i	i
COc1ccc(NS(=O)(=O)c2ccc3c(c2)NC(=O)CO3)c(OC)c1	i	i	i	i	i
COc1ccc(C[C@H]2CN3C(=NC[C@@H]3Cc3ccccc3)N2CCNC(=O)c2ccc(C)c(Br)c2)cc1	i	i	i	i	i
CCCC(=O)Nc1c(-c2cccc(OC)c2)c(=O)c2ccccc2n1C	i	i	i	i	i
COc1ccc(-n2cc(-c3ccccc3)c3c(N4CC(C)OC(C)C4)ncnc32)cc1 (centres undefined)	-7*	i	i	i	i
O=[N+]([O-])c1ccc(Cl)c(S(=O)(=O)Nc2ccc(-c3ccc(N4CCOCC4)nn3)cc2)c1	i	i	i	i	i
COc1ccc(-c2cc(C(=O)NNC(=S)NC(=O)c3c(-c4ccccc4)noc3C)[nH]n2)cc1	i	i	i	i	i
COc1ccccc1NS(=O)(=O)c1cccc(-n2c(O)c(C=Nc3ccccc3C(=O)O)c3ccccc3c2=O)c1	i	i	i	i	i
O=C(Nc1cccc([N+](=O)[O-])c1)c1cc2ccccc2cc1O	i	i	i	i	-4.8*
CC(C)N(CCCNC(=O)c1ccc(CS(=O)(=O)c2c(Cl)cccc2Cl)o1)Cc1ccccc1	-8.6*	i	i	i	i
C/C(=C\c1ccccc1)C(=O)N1CCN(c2cccc(C(F)(F)F)c2)CC1	i	i	i	i	-4.9*
Cc1cc(N=Nc2c(O)c3ccccc3[nH]c2=O)ccc1N=Nc1ccc(C(=O)N(C)C)cc1	-7.8*	.	.	i	.
O=C(N=C1c2ccccc2CN1c1ccc(F)c(Cl)c1)c1cccnc1Cl	i	i	i	i	i
CC(=O)Oc1ccc(N2C(=O)C3C(C2=O)C(C(=O)c2ccc(Cl)cc2)N2CCCC32)cc1 (centres undefined)	i	30*	i	i	i
O=C(N/N=C/c1cccc([N+](=O)[O-])c1)C(=O)N1CCCCCC1	i	i	i	i	i
O=C1Cc2ccccc2C(=O)N1c1cccc(Cl)c1	i	i	i	i	i
CCCCNc1c(-c2ccc(OC)c(SC3CCCCC3)c2)nc2cnccn12	-10*	i	i	i	i
CCOc1ccccc1C(=O)Nc1cc(C(=O)NCC(C)C)ccc1Cl	i	i	i	i	i
CSCC[C@H](N)C(=O)N1CCC(C(=O)N[C@H](C)C(=O)Nc2ccc(C(C)C)cc2)CC1	i	i	i	i	i
CC1=NN(C(N)=S)C(=O)C1N=Nc1cccc(Cl)c1C (centres undefined)	i	i	8.6*	i	i
N#CC1=C(N)SC(N)=C(C#N)C1CCC1CCCCC1	i	i	i	i	-8.8*
